Assay results as given in ChEMBL document CHEMBL1157626, “A concise synthesis of 1,4-dihydro-[1,4]diazepine-5,7-dione, a novel 7-TM receptor ligand core structure with melanocortin receptor agonist activity” (Bioorg Med Chem, 2010).

Key:
[1] = target: T1, Melanocyte-stimulating hormone receptor (Homo sapiens, UniProt Q01726); assay: Agonist activity at human MC1R expressed in CHO cells after 4 hrs by luciferase reporter gene assay; type: functional, cell-based
Procedure, shortened: (§1)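 CHO-6xCRE-luc+ cells expressing the human receptor, plated at 4000 cells/well in DMEM/F12 with 10% FBS 48 h before assay. Switched to serum-free medium 16 h before compound addition, then incubated 4 h at 37 °C. Luciferase read after 10 min dark adaptation. Activity expressed as % of fold stimulation by 1 × 10^-7 M NDP-aMSH (duplicate control wells).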
Target sequence in this assay (Q01726 whole entry): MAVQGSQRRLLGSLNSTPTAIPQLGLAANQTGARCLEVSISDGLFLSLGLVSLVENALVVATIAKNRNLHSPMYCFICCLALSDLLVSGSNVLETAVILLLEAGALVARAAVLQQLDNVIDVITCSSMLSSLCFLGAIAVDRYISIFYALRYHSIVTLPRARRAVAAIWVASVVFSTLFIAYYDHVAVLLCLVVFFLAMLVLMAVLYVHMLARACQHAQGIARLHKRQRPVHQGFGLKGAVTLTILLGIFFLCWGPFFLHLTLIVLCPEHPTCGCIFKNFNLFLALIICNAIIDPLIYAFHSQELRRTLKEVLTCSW

[2] = target: T1, Melanocyte-stimulating hormone receptor; assay: Agonist activity at human MC1R expressed in CHO cells after 4 hrs by luciferase reporter gene assay relative to alpha-melanocyte stimulating hormone; type: functional, cell-based; parameters: concentration or dose not given beside the values; procedure, shortened: as §1
Target sequence in this assay (Q01726 whole entry, looked up): as the sequence (Q01726 whole entry) above

Melanocortin receptor 4 [3] = target: T2, Melanocortin receptor 4 (Homo sapiens, UniProt P32245); assay: Agonist activity at human MC4R expressed in CHO cells after 4 hrs by luciferase reporter gene assay relative to alpha-melanocyte stimulating hormone; type: functional, cell-based; procedure, shortened: as §1
Melanocortin receptor 4 [4] = target: T2, Melanocortin receptor 4; assay: Agonist activity at human MC4R expressed in CHO cells after 4 hrs by luciferase reporter gene assay; type: functional, cell-based; procedure, shortened: as §1
Melanocortin receptor 4 [5] = target: T2, Melanocortin receptor 4; assay: Agonist activity at human MC4R expressed in CHO cells at 10 uM after 4 hrs by luciferase reporter gene assay relative to alpha-melanocyte stimulating hormone; type: functional, cell-based; procedure, shortened: as §1
[6] = target: T1, Melanocyte-stimulating hormone receptor; assay: Agonist activity at human MC1R expressed in CHO cells at 10 uM after 4 hrs by luciferase reporter gene assay relative to alpha-melanocyte stimulating hormone; type: functional, cell-based; procedure, shortened: as §1
Target sequence in this assay (Q01726 whole entry, looked up): as the sequence (Q01726 whole entry) above

Homo sapiens = species on record: Homo sapiens; assay: Selectivity for human MC1R over human MC4R

T2 sequence (P32245 whole entry): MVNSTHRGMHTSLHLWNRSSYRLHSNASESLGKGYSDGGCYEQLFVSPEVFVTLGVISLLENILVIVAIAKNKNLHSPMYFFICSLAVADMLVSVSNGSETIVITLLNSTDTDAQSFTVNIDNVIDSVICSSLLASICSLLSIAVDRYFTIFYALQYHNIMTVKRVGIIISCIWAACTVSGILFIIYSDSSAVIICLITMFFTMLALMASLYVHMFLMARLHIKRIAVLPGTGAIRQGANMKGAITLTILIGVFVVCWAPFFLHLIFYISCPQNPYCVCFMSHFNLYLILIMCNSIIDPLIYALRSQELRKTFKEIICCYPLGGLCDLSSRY

SMILES	EC50 ([1]; read-out: pEC50 (converted))	Activity [2]	Activity (Melanocortin receptor 4 [3])	EC50 (Melanocortin receptor 4 [4]; read-out: pEC50 (converted))	Efficacy (Melanocortin receptor 4 [5])	EC50 (Melanocortin receptor 4 [4]; read-out: EC50)	Efficacy [6]	EC50 ([1]; read-out: EC50)	Selectivity ratio (Homo sapiens)
COc1ccc(N(C(=O)CN2C=CN(c3cccnc3)C(=O)C(Cc3n[nH]c4cc(F)ccc34)C2=O)C(C)C)cc1 (racemic)	12.6 nM	65%	31	661 nM					
COc1ccc(N(C(=O)CN2C=CN(c3ccccc3)C(=O)C(Cc3cc[nH]n3)(Cc3n[nH]c4ccccc34)C2=O)C(C)C)cc1 (racemic)	398 nM	30%	16	1050 nM					
CC(C)N(C(=O)CN1C=CN(c2ccccc2)C(=O)C(Cc2n[nH]c3cc(F)ccc23)C1=O)c1ccccc1 (racemic)	186 nM	51%	19	537 nM					
CC(C)N(C(=O)CN1C=CN(c2ccccc2)C(=O)C(Cc2n[nH]c3ccccc23)C1=O)c1ccccc1 (racemic)	708 nM	42%	22	3240 nM					
COc1ccc(N(C(=O)CN2C=CN(c3ccccc3)C(=O)C(Cc3n[nH]c4cc(F)ccc34)C2=O)C(C)C)cc1 (racemic)		83%	39	355 nM					
CC(C)N(C(=O)CN1C=CN(c2ccccc2)C(=O)C(Cc2n[nH]c3ccccc23)C1=O)c1ccc(O)cc1 (single isomer, unassigned; form 1) [listing 1 of 2 here]		79%	44						
CC(C)N(C(=O)CN1C=CN(c2ccccc2)C(=O)C(Cc2n[nH]c3cc(F)ccc23)C1=O)c1ccc(F)cc1 (racemic)		53%	19	178 nM					
CC(C)N(C(=O)CN1C=CN(C)C(=O)C(Cc2n[nH]c3cc(F)ccc23)C1=O)c1ccc(F)cc1 (racemic)	3720 nM	62%			5%	> 30000 nM			
CC(C)N(C(=O)CN1C=CN(c2ccccc2)C(=O)C(Cc2n[nH]c3ccccc23)C1=O)c1ccc(O)cc1 (racemic) [listing 1 of 2 here]	550 nM			1000 nM					
CC(C)N(C(=O)CN1C=CN(c2ccccc2)C(=O)[C@@H](Cc2n[nH]c3ccccc23)C1=O)c1ccccc1					3%	> 30000 nM	9%	> 30000 nM	
CC(C)N(C(=O)CN1C=CN(c2ccccc2)C(=O)[C@H](Cc2n[nH]c3ccccc23)C1=O)c1ccccc1	295 nM	54%	26	1070 nM					
COc1ccc(N(C(=O)CN2C=CN(c3ccccc3)C(=O)C(Cc3n[nH]c4ccccc34)(OC)C2=O)C(C)C)cc1 (racemic)	1380 nM	58%	74	166 nM					
CCn1nc(CC2C(=O)N(CC(=O)N(c3ccc(OC)cc3)C(C)C)C=CN(c3ccccc3)C2=O)c2ccccc21 (racemic)					5%	> 30000 nM	2%	> 30000 nM	
CC(C)N(C(=O)CN1C=CN(c2ccccc2)C(=O)C(Cc2n[nH]c3ccccc23)C1=O)c1ccc(O)cc1 (single isomer, unassigned; form 2) [listing 1 of 2 here]		16%			5%				
COc1ccc(N(C(=O)CN2C=CN(c3cccnc3)C(=O)C(Cc3n[nH]c4ccccc34)C2=O)C(C)C)cc1 (racemic)	178 nM	60%	31	2880 nM					
COc1ccc(N(C(=O)CN2C=CN(c3ccccc3)C(=O)C(Cc3nn(C)c4ccccc34)C2=O)C(C)C)cc1 (racemic)					5%	> 30000 nM	6%	> 30000 nM	
CC(C)N(C(=O)CN1C=CN(c2ccccc2)C(=O)C(Cc2n[nH]c3ccccc23)C1=O)c1ccc(F)cc1 (racemic)		54%	22	282 nM					
COc1ccc(N(C(=O)CN2C=CN(C3CCCCC3)C(=O)C(Cc3n[nH]c4ccccc34)C2=O)C(C)C)cc1 (racemic)					19%	> 30000 nM	25%	> 30000 nM	

SMILES	EC50 ([1]; read-out: pEC50 (converted))	Activity [2]	Activity (Melanocortin receptor 4 [3])	EC50 (Melanocortin receptor 4 [4]; read-out: pEC50 (converted))	Efficacy (Melanocortin receptor 4 [5])	EC50 (Melanocortin receptor 4 [4]; read-out: EC50)	Efficacy [6]	EC50 ([1]; read-out: EC50)	Selectivity ratio (Homo sapiens)
O=C1C(Cc2n[nH]c3cc(F)ccc23)C(=O)N(c2ccccc2)C=CN1CC(=O)N1CCCCc2ccccc21 (racemic)		61%	16	437 nM					> 100
COc1ccc(N(C(=O)CN2C=CN(c3ccccc3)C(=O)[C@@H](Cc3n[nH]c4ccccc34)C2=O)C(C)C)cc1	1550 nM				14%	> 30000 nM			
COc1ccc(N(C(=O)CN2C=CN(Cc3ccccc3)C(=O)C(Cc3n[nH]c4ccccc34)C2=O)C(C)C)cc1 (racemic)	794 nM	59%			6%	> 30000 nM			
CC(C)N(C(=O)CN1C=CN(c2ccccc2)C(=O)C(Cc2n[nH]c3ccccc23)C1=O)c1ccc(O)cc1 (racemic) [listing 2 of 2 here]		54%	30						
CC(C)N(C(=O)CN1C=CN(c2ccccc2)C(=O)[C@@H](Cc2n[nH]c3cc(F)ccc23)C1=O)c1ccccc1					0%	> 30000 nM	2%	> 30000 nM	
COC1(Cc2n[nH]c3ccccc23)C(=O)N(CC(=O)N(c2ccc(F)cc2)C(C)C)C=CN(c2ccccc2)C1=O (racemic)	2950 nM	33%	52	44.7 nM					
CC(C)N(C(=O)CN1C=CN(c2ccccc2)C(=O)C(Cc2n[nH]c3ccccc23)C1=O)c1ccc(OC(F)(F)F)cc1 (racemic)		91%	78	151 nM					
CC(C)N(C(=O)CN1C=CN(c2ccccc2)C(=O)[C@H](Cc2n[nH]c3cc(F)ccc23)C1=O)c1ccccc1	35.5 nM	79%	23	1260 nM					
O=C1[C@@H](Cc2n[nH]c3ccccc23)C(=O)N(c2ccccc2)C=CN1CC(=O)N1CCCCc2ccccc21	1.58 nM	86%	27	100 nM					
O=C1[C@H](Cc2n[nH]c3ccccc23)C(=O)N(c2ccccc2)C=CN1CC(=O)N1CCCCc2ccccc21	61.7 nM	76%	20	794 nM					
O=C(CN1C=CN(c2ccccc2)C(=O)C(Cc2n[nH]c3ccccc23)C1=O)CP(=O)(O)Oc1ccccc1 (racemic)					4%	> 30000 nM	3%	> 30000 nM	
CC(C)N(C(=O)CN1C=CN(c2ccccc2)C(=O)C(Cc2n[nH]c3ccccc23)C1=O)c1ccc(O)cc1 (single isomer, unassigned; form 2) [listing 2 of 2 here]	52.5 nM					> 30000 nM			
O=C(CN1C=CN(c2ccccc2)C(=O)C(Cc2n[nH]c3ccccc23)C1=O)CP(=O)(Oc1ccccc1)Oc1ccccc1 (racemic)					5%	> 30000 nM	1%	> 30000 nM	
COc1ccc(N(C(=O)CN2C=CN(C3CCCCC3)C(=O)C(Cc3ccccc3)C2=O)C(C)C)cc1 (racemic)					0%	> 30000 nM	0%	> 30000 nM	
CC(C)N(C(=O)CN1C=CN(c2ccccc2)C(=O)C(Cc2n[nH]c3ccccc23)C1=O)c1ccc(O)cc1 (single isomer, unassigned; form 1) [listing 2 of 2 here]				1000 nM					
CC(C)N(C(=O)CN1C=CN(c2ccccc2)C(=O)C(Cc2n[nH]c3ccccc23)C1=O)c1ccc(N2CCOCC2)cc1 (racemic)	832 nM	22%			3%	> 30000 nM			
O=C1C(Cc2n[nH]c3ccccc23)C(=O)N(c2ccccc2)C=CN1CC(=O)N1CCCCc2ccccc21 (racemic)		61%	17	324 nM					
